A selection: hits, their analogues and other compounds. The true share with any hit is near 0.72%.
PolyA inh: yeast polyadenylation inhibition. S. cerevisiae SKY197-pL101 polyadenylation reporter, beta-gal luminescence; efflux-impaired pdr1/pdr3 knockout yeast; score 100 = 6 SD above DMSO. activity score, % at 12 µM. AID 1875. 0.02% of 300,000 active;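 active means lowest replicate activity score at least 50, where 100 means six control SD above control mean; inconclusive means lowest score under 50 but half or more replicates reach 50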;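 further: yeast exposed to compound for 9 h at 30 °C; higher score means more reporter readthrough which indicates perturbed polyadenylation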
STK33 kinase inh: human STK33 kinase inhibition. Q9BYT3. purified STK33, MBP phosphorylation, ADP-Glo luminescence. inhibition, % at 10 µM. 0.073% of 320,000 active. AID 2661;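 active means inhibition at or above 25%, using the most active replicate where run in duplicate; inactive means inhibition below 25%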
Target sequence (Q9BYT3 whole entry, looked up): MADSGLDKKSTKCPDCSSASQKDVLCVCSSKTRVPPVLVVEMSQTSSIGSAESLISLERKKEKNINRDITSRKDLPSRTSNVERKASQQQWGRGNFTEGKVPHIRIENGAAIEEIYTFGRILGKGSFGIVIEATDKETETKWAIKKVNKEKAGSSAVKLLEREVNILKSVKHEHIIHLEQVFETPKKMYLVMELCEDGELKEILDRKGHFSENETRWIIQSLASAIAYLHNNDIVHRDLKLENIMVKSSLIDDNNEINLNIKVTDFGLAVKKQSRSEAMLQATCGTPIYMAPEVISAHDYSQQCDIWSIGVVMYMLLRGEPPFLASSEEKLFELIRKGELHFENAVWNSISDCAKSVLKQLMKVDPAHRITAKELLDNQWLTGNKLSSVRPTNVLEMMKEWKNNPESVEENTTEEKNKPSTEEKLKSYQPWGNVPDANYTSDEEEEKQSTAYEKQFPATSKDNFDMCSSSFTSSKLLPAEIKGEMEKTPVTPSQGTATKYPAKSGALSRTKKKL
GSK3B inh: human GSK3beta kinase inhibition. 0.038% of 300,000 active. activity score (negative = inhibition), % at 10 µM. P49841. AID 2097. GST-GSK3beta kinase, ADP-Glo luminescence, 60 min; hits give low values;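 active means more than half of replicate wells score below -50%, meaning over 50% inhibition versus plate controls; inconclusive means some replicates but at most half score below -50%; inactive means no replicate scores below -50%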
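Test system – GST-tagged human GSK3beta kinase, cell-free · Incubation – 60 min enzyme reaction, room temperature · Signal – ADP-Glo luminescence · Also added – peptide substrate and ATP at 25 µM · Controls – DMSO neutral wells and GW8510 at 20 µM as positive · Buffer or medium – Tris/MgCl2 kinase buffer · Measure – Luminescence-derived activity versus plate DMSO and GW8510 wells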
GSK3A inh: inhibitors of human GSK-3 alpha kinase; P49840; AID 2650; inhibition, % at 10 µM; ADP-Glo luminescence, 60 min; 0.1% of 320,000 active;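 active means more than half of replicates show inhibition above 20%; inconclusive means some but at most half of replicates above 20% inhibition; inactive means no replicate shows inhibition above 20%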;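 further: GST-tagged GSK-3 alpha with peptide substrate and 25 µM ATP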
AI-2 QS mod: modulators of Vibrio harveyi AI-2 quorum sensing system | Vibrio harveyi JMH597 AI-2 luminescence/OD600 ratio, 9 h; hits give low values; strain lacks LuxN and CqsS sensors; 0 = neutral-control median | activity change, % at 7.5 µM | 0.4% of 300,000 active | AID 2094; in the data active means activity change below about -75%, passing the limit was not always enough; inconclusive means no clear call, values can overlap the other calls;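 further: luminescence divided by OD600 gain over 9 h not by final OD600 alone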
CR mimetic SO: lowers age-related superoxide in aged yeast cells; S. cerevisiae aged cells, superoxide DHE fluorescence; hits give low values; superoxide response (% of plate mean), % at 10 µM; 0.18% of 330,000 active; AID 2690;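 active means superoxide response under a set limit, about three screen SD below normal, cut at about 65% in these data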;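 further: yeast aged for seven days with compound at 30 °C before DHE staining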
JMH597 growth: retest: inhibitors of Vibrio harveyi JMH597 growth; OD600 absorbance, 9 h; lacks LuxN and CqsS sensors; shares compounds with AI-2 QS mod; AID 2726; 1% of 750 active; growth inhibition, % at 7.5 µM;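 active means every replicate shows growth inhibition above 50%; inconclusive means at least half, but not all, replicates pass that cutoff; inactive means fewer than half of replicates pass it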
BB721 const-QS lum: retest counter-screen: lowers luminescence of constitutive-QS Vibrio harveyi BB721; shares compounds with AI-2 QS mod; inhibition, % at 7.5 µM; 95% of 750 active; 9 h; AID 2727;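 active means inhibition above about 80% in every replicate, not just on average, limit read from the data; inconclusive means at least half of replicates past the limit, but not all; inactive means fewer than half of replicates past the limit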
BB721 growth: retest: blocks Vibrio harveyi BB721 growth; shares compounds with AI-2 QS mod; OD600 absorbance, 9 h; growth inhibition, % at 7.5 µM; 3% of 750 active;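 active means every replicate shows growth inhibition above 50%; inconclusive means at least half but not all replicates above 50% inhibition; inactive means under half of replicates above 50% inhibition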
JMH597 AI-2 mod: Vibrio harveyi AI-2 signaling luminescence modulation – JMH597 strain, confirmation. shares compounds with AI-2 QS mod. Vibrio harveyi JMH597 AI-2 quorum sensing luminescence, 9 h; luxN and CqsS knockout, AI-2 only. inhibition, % at 7.5 µM. 97% of 750 active. AID 2736;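 active means every replicate shows more than 75% inhibition of signal versus neutral control wells; inconclusive means half to three quarters of replicates exceed 75% inhibition; inactive means fewer than half of replicates exceed 75% inhibition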
Of the large screens only hits and unclear results are named; the others gave an inactive call (follow-up assays come after a bar, where shown).

CSc1ncccc1C(=O)OCC(=O)Nc1ccc(S(=O)(=O)N2CCCC2)cc1	AI-2 QS mod -92 | JMH597 growth inactive | BB721 const-QS lum 98 | BB721 growth inactive | JMH597 AI-2 mod 99
COc1ccc(CNCc2ccc3ccccc3c2)c(OC)c1	none
O=C(O)c1ccc(NCc2ccncc2)cc1	none
Cc1cccc(C)c1NC(=O)C1CSC2(C)CCC(=O)N12 (stereo not given)	none
Cc1cc(C(=O)OCC(=O)Nc2ccc(S(=O)(=O)N3CCOCC3)cc2)c(C)o1	AI-2 QS mod -91 | JMH597 growth inactive | BB721 const-QS lum 98 | BB721 growth inactive | JMH597 AI-2 mod 98
CC(C)(C)c1ccc(OCC(=O)NCc2ccco2)cc1	AI-2 QS mod inconclusive | JMH597 growth inactive | BB721 const-QS lum 88 | BB721 growth inactive | JMH597 AI-2 mod 94
CNc1oc(-c2ccco2)nc1C#N	none
O=C(COC(=O)c1ccc(Br)o1)Nc1nc2ccccc2s1	AI-2 QS mod inconclusive | JMH597 growth inactive | BB721 const-QS lum 93.5 | BB721 growth inactive | JMH597 AI-2 mod 95.3
Cc1ccccc1NCCC(=O)Nc1ccc(Cl)cc1	AI-2 QS mod -83.7 | JMH597 growth inactive | BB721 const-QS lum 96.6 | BB721 growth inactive | JMH597 AI-2 mod 97.4
Cc1ncoc1C(=O)Nc1ccc(Oc2ccccc2)cc1	AI-2 QS mod -96 | JMH597 growth inactive | BB721 const-QS lum 99 | BB721 growth inactive | JMH597 AI-2 mod 99
c1ccc(NCc2ccccn2)cc1	none
O=CN(/C=C1\Sc2ccccc2C1=O)Cc1ccccc1	AI-2 QS mod -89.9 | JMH597 growth inactive | BB721 const-QS lum 95.8 | BB721 growth inactive | JMH597 AI-2 mod 97.2
Cc1ccc(CNc2ccc3c(c2)ncn3C)cc1	AI-2 QS mod -82 | JMH597 growth inactive | BB721 const-QS lum 91 | BB721 growth inactive | JMH597 AI-2 mod 95
COC(=O)/C=C/C(=O)Nc1ccc(O)c(Cl)c1	AI-2 QS mod -93 | JMH597 growth inactive | BB721 const-QS lum 96 | BB721 growth inactive | JMH597 AI-2 mod 95
CCc1nnc(NC(=O)CSc2ccc(-c3ccc(F)cc3)nn2)s1	AI-2 QS mod -93.1 | JMH597 growth inactive | BB721 const-QS lum 89.8 | BB721 growth inactive | JMH597 AI-2 mod 93.1
COc1ccc(C2c3sc(=O)[nH]c3SC3C4CCC(C4)C23)cc1 (stereo not given)	none
Cc1cccc(NCc2nc(-c3ccccc3)no2)c1	AI-2 QS mod inconclusive (no result: GSK3A inh) | JMH597 growth inactive | BB721 const-QS lum 96 | BB721 growth inactive | JMH597 AI-2 mod 98
COc1ccc(/C=N\NC(=O)C2CCCC2)cc1Br	none
CCOC(=O)c1cccc(NC(=O)Cn2nc(C)n3cccc3c2=O)c1	AI-2 QS mod -97 | JMH597 growth inactive | BB721 const-QS lum 100 | BB721 growth inactive | JMH597 AI-2 mod 100
O=S1(=O)C=C(Oc2ccc(F)cc2)c2ccccc21	none
O=C(O)c1ccc(NCc2cccc(Br)c2)cc1	AI-2 QS mod -90.7 | JMH597 growth inactive | BB721 const-QS lum 97.9 | BB721 growth inconclusive | JMH597 AI-2 mod 97.9
N#Cc1c2ccc(OCC(=O)NCc3ccco3)cc2n2ccccc12	none
Nn1c(SCc2ccc([N+](=O)[O-])cc2)nc2ccccc2c1=O	AI-2 QS mod -96.8 | JMH597 growth inactive | BB721 const-QS lum 96.7 | BB721 growth inactive | JMH597 AI-2 mod 97.5
COCCn1c(SCC(=O)N2CCCCCC2)nnc1-c1ccco1	none
